# Compound activity from PubChem.
# The list is not random: actives were taken first. Their share in the collection is about 2.9%.
# DENV2 CPE rescue = protects cells from dengue virus 2 cytopathic effect; DENV2-infected cells, cytopathic effect rescue, plate reader; CPE inhibition, % at 9.99 µM; 1.7% of 350,000 active; in the data active = CPE inhibition above about 20%, passing the limit was not always enough; inconclusive = no clear call, values can overlap the other calls; tested in BHK-21 cells;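 also: 0% = median of neutral control wells and 100% = median of positive control wells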
# SIRT5 block = blocks human SIRT5 desuccinylation of peptide; Q9NXA8; Purified SirT5, succinyl-peptide AMC, trypsin-coupled fluorescence; inhibition, % at 15 µM; 1.1% of 330,000 active; in the data active = inhibition above about 15%; inconclusive = no clear call, values can overlap the other calls
# Target sequence (Q9NXA8 whole entry, looked up): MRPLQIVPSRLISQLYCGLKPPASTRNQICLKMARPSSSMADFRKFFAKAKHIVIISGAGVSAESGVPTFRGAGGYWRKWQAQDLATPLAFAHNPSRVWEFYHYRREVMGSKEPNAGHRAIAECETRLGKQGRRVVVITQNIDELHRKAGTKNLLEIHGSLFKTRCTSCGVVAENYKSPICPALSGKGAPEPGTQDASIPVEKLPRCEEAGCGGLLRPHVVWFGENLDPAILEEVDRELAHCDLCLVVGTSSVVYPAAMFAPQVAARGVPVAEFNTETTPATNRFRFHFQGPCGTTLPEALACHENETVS
# C2C12 statin = suppression of simvastatin myotoxicity. rescue of ATP level, % at 7.49 µM. 0.78% of 330,000 active. C2C12 myotubes + simvastatin, ATP luminescence, 48 h; scaled: DMSO 0, geranylgeraniol control 100;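 active = mean ATP rescue above about 67%, or every replicate alone reaching that limit, limit read from the data, passing the limit was not always enough; inconclusive = no clear call, values can overlap the other calls; inactive = mean under the limit and some replicate under it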;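 also: myotubes were challenged with 10 µM simvastatin during compound exposure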
# S100A4 MyoIIA = blocks human S100A4 binding to myosin IIA peptide | P26447 | S100A4/TAMRA-MyoIIA peptide fluorescence polarization | inhibition, % at 10.7 µM | 0.14% of 360,000 active;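 active = mean inhibition of at least 70% across replicates, with every replicate also reaching that level; inconclusive = mean inhibition reaches 70% but some replicates fall short; inactive = mean inhibition below 70%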
# Target sequence (P26447 whole entry, looked up): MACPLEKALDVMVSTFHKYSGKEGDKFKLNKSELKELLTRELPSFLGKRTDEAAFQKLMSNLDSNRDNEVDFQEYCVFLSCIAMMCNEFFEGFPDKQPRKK
#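 Material: S100A4 monomer protein | Medium: HEPES pH 7.2 with CaCl2, KCl, NaCl, DTT, Triton | Reagent: Labelled myosin peptide probe, 5 nM | Doses: One dose per compound | Times: 5 min incubation before reading | Benchmarks: Neutral control DMSO, positive control TFP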
# PGC1a acetyl inh = PGC1a acetylation modulation, inhibitor mode; 0.17% of 350,000 active; inhibition, % at 15.6 µM; U2OS PGC1a acetylation, AlphaScreen anti-acetyl-lysine; with virally co-expressed GCN5 acetyltransferase;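 active = every replicate shows inhibition of at least 40%; inconclusive = mean inhibition at least 40% but some replicate below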;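 also: 0% = neutral control wells and 100% = positive control wells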
# An asterisk follows results filed as active; u = inconclusive; x = not tested or not shown.
SMILES,DENV2 CPE rescue,SIRT5 block,C2C12 statin,S100A4 MyoIIA,PGC1a acetyl inh
CC(SC(=S)N1CCOCC1)C(=O)O (stereo unspecified),x,x,x,x,8
CN1C(=S)N2CCCN2C1c1ccccc1 (stereo unspecified),-5,-6,29,0,7
N#CCc1c(C#N)c(N)nc(N2CCN(S(=O)(=O)c3ccccc3)CC2)c1C#N,x,x,84*,x,-1
COCC(=O)Nc1ccc2c(c1)C(=O)N(C)C[C@@H](OC)[C@H](C)CN(Cc1ccccn1)[C@H](C)CO2,11,23*,5,3,-3
COc1ccc(-c2[nH]ncc2-c2ccc3c(c2)OCCO3)c(O)c1,x,x,x,x,53*
N#C[C@H]1[C@@H](c2ccccc2C2=CCCCC2)[C@H](CO)N1C(=O)CN1CCOCC1,43*,-1,x,1,5
CCOC(=O)c1sc(/N=C/N(C)C)c(C(=O)OCC)c1C,x,x,2,x,-10
C[C@@H]1CN([C@H](C)CO)C(=O)c2cccc(NC(=O)c3nc4ccccc4s3)c2O[C@@H]1CN(C)Cc1ccc(C(F)(F)F)cc1,-3,25*,7,-5,6
Cc1cc(C)n(C(=O)c2ccc(S(=O)(=O)NCC3CCCO3)cc2)n1 (stereo unspecified),x,x,112*,x,2
COCCNC(=O)C[C@@H]1CC[C@H](NC(=O)NC2CCCC2)[C@@H](CO)O1,22*,0,-5,2,12
O=C(NCc1ccncc1)c1nc(-c2ccc(C(F)(F)F)cc2)no1,x,19*,x,5,x
O=C(NCCN1CCOCC1)c1ccc2c(c1)N(Cc1ccc(F)cc1)C(=O)CS2,64*,1,3,2,-7
O=C(CC1CC1)N1CC(=O)N2[C@H](CO)[C@@H](c3ccc(C#Cc4ccc(F)cc4)cc3)[C@H]2C1,1,-2,x,-10,-4
O=C(NCCc1ccncc1)[C@H]1[C@H](CO)[C@H]2Cn3c(cccc3=O)[C@@H]1N2Cc1ccccc1F,-5,1,11,1,x
CN1C(=O)c2cc(NC(=O)c3ccc4c(c3)OCO4)ccc2OC[C@H]2O[C@@H](CC(=O)O)CC[C@@H]21,40*,-1,-14,7,10
C[C@H]1CCCCO[C@@H](CN(C)C(=O)Nc2ccc3c(c2)OCO3)[C@@H](C)CN([C@@H](C)CO)C(=O)c2cc(NC(=O)NC3CCCCC3)ccc2O1,48*,x,x,x,14
Cc1cc2nc3ccc(N(C)C)cc3nc2cc1N,-3,-2,-18,178*,-6
CC(=O)c1cccc(NC(=O)c2ccc(OC3CSC3)cc2)c1,-9,-2,x,-16,-1
O=C(NCC[C@H]1CC[C@@H](NS(=O)(=O)c2ccccc2)[C@@H](CO)O1)c1cc(Cl)cc(Cl)c1,-5,-3,20,6,-5
CN(C)C(=O)c1ccc(-c2ccc3c(c2)[C@H]2[C@H](CCN2C(=O)Cc2ccccn2)[C@@H](CO)N3C)cc1,-1,5,8,8,2
O=C(CN1CCOCC1)NCC[C@@H]1CC[C@@H](NC(=O)Nc2ccc(F)cc2)[C@H](CO)O1,11,16*,-2,5,11
CC(C)OC(=O)N(C)C[C@@H]1OCc2cn(nn2)CCCC(=O)N([C@H](C)CO)C[C@@H]1C,84*,-4,-1,-27,2
CCC(=O)N1C[C@@H](C)[C@@H](OC)CN(C)C(=O)c2ccc(NC(=O)Nc3cccc(F)c3)cc2OC[C@H]1C,1,4,2,-16,-3
O=S(=O)(c1ccc2[nH]ccc2c1)N1CCCCCC1,-1,-4,13,-2,68*
C[C@H](CO)N1C[C@H](C)[C@@H](CN(C)S(=O)(=O)c2ccc(F)cc2)Oc2cc(C3=CCCCC3)ccc2S1(=O)=O,10,19*,-28,8,-13
SMILES,DENV2 CPE rescue,SIRT5 block,C2C12 statin,S100A4 MyoIIA,PGC1a acetyl inh
O=C(CC1CC1)N1CC[C@@H]2[C@H]1c1cc(-c3ccccc3)ccc1N[C@@H]2CO,-3,-2,10,-7,3
CCCN1CCN(C(=O)c2ccc3nc(CC)c(CC)nc3c2)CC1,-1,20*,-1,6,2
CO[C@H]1CN(C)C(=O)c2ccc(NC(C)=O)cc2OC[C@H](C)N(Cc2ccccc2C(=O)O)C[C@H]1C,-4,-4,3,-1,15
CC(=O)c1ccc(-n2c(=O)[nH]c(=O)c3c(N)c(C(=O)c4ccc(Cl)cc4)sc32)cc1,-8,0,-4,7,-6
COCc1[nH]nc2c1C(c1sccc1C)C(C#N)=C(N)O2 (stereo unspecified),x,0,94*,-2,1
CCCNC(=O)N1C[C@@H](O)COC[C@H]2O[C@@H](CC(=O)N3CCN(C)CC3)CC[C@@H]21,0,7,-4,3,8
COc1ccc(CN2C[C@H](O)COC[C@@H]3O[C@@H](CC(=O)N(C)C)CC[C@H]32)cc1,5,9,10,94*,-1
CC(C)c1cc(-c2cc(C(=O)NCc3ccccc3)on2)nc(NC2CCCC2)n1,22*,0,-4,-3,x
Cc1ccc2nc(-c3ccccc3)c(Cc3cccc(Cl)c3)n2c1,4,22*,-2,-8,2
Cc1cc(CNC(=O)[C@H]2C[C@@H]2[C@H](NP(=O)(c2ccccc2)c2ccccc2)c2ccccc2)nn1C,-8,x,x,7,x
COc1ccccc1-c1ccc2c(c1)O[C@@H](CN(C)S(=O)(=O)c1ccc(F)cc1)[C@@H](C)CN([C@@H](C)CO)S2(=O)=O,-6,23*,-6,-3,-9
C[C@@H]1CN([C@@H](C)CO)C(=O)c2cc(NC(=O)CCN3CCOCC3)ccc2O[C@H]1CN(C)C(=O)Nc1ccccc1,-1,4,-2,3,-1
CN(C)CC(=O)N[C@H]1CC[C@@H](CC(=O)NCc2ccc(Cl)cc2)O[C@@H]1CO,u,6,-6,82*,5
O=C(NC1CCCCC1)C(c1ccc2ncccc2c1)N(Cc1ccc2c(c1)OCO2)C(=O)c1ccc2c(c1)OCCO2 (stereo unspecified),x,0,6,5,96*
CO[C@@H]1CN(C)C(=O)c2ccc(NC(=O)Nc3ccccc3)cc2OC[C@@H](C)N(C(C)=O)C[C@@H]1C,51*,2,-1,2,x
COc1cccc(C#Cc2ccc3c(c2)[C@@H]2[C@@H](CCN2C(=O)c2ccc(F)cc2)[C@@H](CO)N3)c1,26*,x,15,x,16
CCc1ccc(N2CCN(CCNC(=O)Nc3ccc(OC)cc3)CC2)cc1,12,-2,-7,-13,x
Cc1cccc(NC(=O)C2CCCN(S(=O)(=O)c3cccc4nsnc34)C2)n1 (stereo unspecified),x,x,108*,x,-9
O=C(C[C@H]1CC[C@@H](NS(=O)(=O)c2ccc(F)cc2)[C@@H](CO)O1)NCc1ccc(Cl)c(Cl)c1,-5,-2,37,5,3
